The text below walks through data of ChEMBL document CHEMBL1140923, “Discovery of imidazo[1,2-b]thiazole derivatives as novel SIRT1 activators” (J Med Chem, 2009).

For data set [1], the target named is T1, NAD-dependent protein deacetylase sirtuin-1 (Homo sapiens) (UniProt Q96EB6).
T1 sequence (whole entry): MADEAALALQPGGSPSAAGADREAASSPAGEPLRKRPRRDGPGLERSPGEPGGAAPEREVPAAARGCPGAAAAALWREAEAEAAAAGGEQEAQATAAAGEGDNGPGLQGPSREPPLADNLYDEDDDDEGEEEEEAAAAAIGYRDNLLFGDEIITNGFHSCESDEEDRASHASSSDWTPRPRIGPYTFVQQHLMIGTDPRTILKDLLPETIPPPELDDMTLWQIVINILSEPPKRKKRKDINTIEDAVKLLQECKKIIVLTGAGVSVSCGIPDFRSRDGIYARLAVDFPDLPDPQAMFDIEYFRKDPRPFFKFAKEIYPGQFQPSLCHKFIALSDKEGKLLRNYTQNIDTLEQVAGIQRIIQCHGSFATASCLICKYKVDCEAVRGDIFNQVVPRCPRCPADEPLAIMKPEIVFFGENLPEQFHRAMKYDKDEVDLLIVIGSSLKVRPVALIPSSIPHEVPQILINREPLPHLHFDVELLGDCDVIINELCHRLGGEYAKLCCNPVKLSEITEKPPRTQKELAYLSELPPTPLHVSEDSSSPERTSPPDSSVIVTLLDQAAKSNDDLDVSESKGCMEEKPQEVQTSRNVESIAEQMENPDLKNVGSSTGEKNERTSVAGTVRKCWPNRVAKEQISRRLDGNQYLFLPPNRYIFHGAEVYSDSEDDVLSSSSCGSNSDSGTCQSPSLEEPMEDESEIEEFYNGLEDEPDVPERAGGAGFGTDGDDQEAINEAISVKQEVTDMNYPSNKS
Kind of data set: Activation of human SIRT1 expressed in Escherichia coli BL21Start assessed as concentration required to increase 50% enzyme activity by mass spectrometry assay. In short, it runs like this:
(§1)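 Truncated SIRT1 was expressed in E. coli BL21Start (DE3) and purified on Ni2+ chelate. Reaction: 10 nM enzyme, 0.5 µM biotinylated, fluorophore-tagged p53-derived 20-mer acetyl-lysine peptide and 120 µM NAD+, in 50 mM Tris-acetate pH 8 with NaCl, KCl, MgCl2, 5 mM DTT and 0.05% BSA; DMSO vehicle; 25 min at 25 °C. Stopped with formic acid/nicotinamide; acetylated versus deacetylated peptide read by mass spectrometry. EC1.5 is the concentration raising activity by 50%, the mean of three titration curves.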

Data set [2] concerns the target T1, NAD-dependent protein deacetylase sirtuin-1 (Homo sapiens). Put plainly: Activation of human SIRT1 expressed in Escherichia coli BL21Start assessed as maximum activation of enzyme activity by mass spectrometry assay. In short, it runs like this:
as §1

A short description of data set [3]: Solubility in water. The class given is physicochemical.
The nature of data set [4]: Solubility in buffer at pH 7.4 by HPLC method. The class given is physicochemical. The gist of the method: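 Kinetic solubility was measured in pH 7.4 buffer by HPLC.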
Data set [5] in a line: Metabolic stability in mouse microsomes assessed as half life. The class given is ADME, Microsome.
Data set [6] in a line: Metabolic stability in human microsomes assessed as half life. The class given is ADME, Microsome.
Data set [7] can be described thus: Oral bioavailability in C57BL/6 mouse at 100 mg/kg. The class given is ADME, organism-based. Particulars: in vivo. The gist of the method: (§2)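 Male C57BL/6 mice (18-22 g; 3 per dose group per time point), given 100 mg/kg po as the hydrochloride salt in 2% HPMC + 0.2% DOSS, or 10 mg/kg iv by tail vein in 10% ethanol/40% polyethylene glycol/50% H2O. Plasma was taken at 5, 30, 120 and 360 min after dosing and drug levels were measured.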

Data set [8] in a line: Cmax in C57BL/6 mouse at 100 mg/kg, po or 10 mg/kg, iv. The data set is classed as ADME, organism-based. To be noted: in vivo. In short, it runs like this: as §2
The nature of data set [9]: Terminal half life in C57BL/6 mouse at 100 mg/kg, po or 10 mg/kg, iv. The data set is classed as ADME, organism-based. To be noted: in vivo, read-out: beta t1/2 (converted). In short, it runs like this: as §2
Data set [10] can be described thus: AUC in C57BL/6 mouse at 100 mg/kg, po or 10 mg/kg, iv. The data set is classed as ADME, organism-based. Particulars: plasma. The gist of the method: as §2

As for `O=C(Nc1ccccc1-c1cn2c(CN3CCNCC3)csc2n1)c1ccccc1`, the Activity in data set [1] was 25 µM; in data set [2], 322%.

In the case of `COc1cccc(C(=O)Nc2ccccc2-c2cn3c(CN4CCNCC4)csc3n2)c1`, the Activity in data set [1] is 3.7 µM; in data set [2], 928%.

For `O=C(Nc1ccccc1-c1cn2c(CN3CCNCC3)csc2n1)c1ccc2ccccc2n1`, the Activity turned out to be 0.99 µM in [1] and 440% in data set [2].

Take `COc1cc(F)cc(C(=O)Nc2ccccc2-c2cn3c(CN4CCNCC4)csc3n2)c1`: the Activity in data set [1] was determined as 2.1 µM; in data set [2], 662%.

Regarding `O=C(Nc1ccccc1-c1cn2c(CN3CCNCC3)csc2n1)c1cccc(OC(F)(F)F)c1`, the Activity worked out at 0.9 µM in data set [1] and 665% in [2].

Consider `O=C(Cc1ccccc1)Nc1ccccc1-c1cn2c(CN3CCNCC3)csc2n1`, for which the Activity amounted to 14 µM in data set [1] and 130% in data set [2].

Regarding `O=C(Nc1ccccc1-c1cn2c(CN3CCNCC3)csc2n1)c1cnccn1`, the Activity in data set [1] turned out to be 1.7 µM; in data set [2], 270%.

For the compound `COc1cc(C(=O)Nc2cccc(-c3cn4ccsc4n3)c2)cc(OC)c1OC`, the Activity came out at 7.5 µM in [1] and 380% in data set [2].

As for `O=C(Nc1ccccc1-c1cn2c(CN3CCNCC3)csc2n1)c1cccc(SC(F)F)c1`, the Activity in data set [1] stood at 0.51 µM; in data set [2], 808%.

For the compound `O=C(Nc1ccccc1-c1cn2c(CN3CCNCC3)csc2n1)c1cc2ccccc2s1`, the values for the Activity in data set [1] and in [2] were 24 µM and 253%, respectively.

`COc1cc(C(=O)Nc2ccccc2-c2cn3cc(CN(C)C)sc3n2)cc(OC)c1OC`: the Activity in data set [1] amounted to 4.8 µM; in data set [2], 295%.

As for `COc1ccc(C(=O)Nc2ccccc2-c2cn3c(CN4CCNCC4)csc3n2)c(OC)c1`, the Activity in data set [1] was 31 µM; in data set [2], 197%.

For the compound `O=C(Nc1ccccc1-c1cn2c(CN3CCNCC3)csc2n1)c1cccc2cccnc12`, the Activity in data set [1] worked out at 45 µM; in [2] it was 208%.

As to `O=C(Nc1ccccc1-c1cn2c(CN3CCNCC3)csc2n1)c1cc2ccccc2o1`, the Activity in data set [1] stood at 0.61 µM; in data set [2] it was 381%.

Regarding `COc1cc(C(=O)Nc2ccccc2-c2cn3c(CN(C)C)csc3n2)cc(OC)c1OC`, the values for the Activity in data set [1] and in data set [2] were 1.9 µM and 270%, respectively.

For the compound `Oc1ccc(/C=C/c2cc(O)cc(O)c2)cc1`, the Activity in data set [1] came to 48 µM; in [2], 250%.

Take `O=C(Nc1ccccc1-c1cn2c(CN3CCNCC3)csc2n1)c1ccc2c(c1)OCO2`: the Activity in data set [1] was 4.9 µM; in data set [2], 332%.

Turning to `O=C(Nc1ccccc1-c1cn2c(CN3CCNCC3)csc2n1)c1cnc2ccccc2c1`, the Activity in data set [1] worked out at 0.68 µM; in data set [2], 301%.

Consider `COc1ccc(C(=O)Nc2ccccc2-c2cn3c(CN4CCNCC4)csc3n2)cc1F`, for which the figures for the Activity in [1] and in data set [2] were 6.2 µM and 619%, respectively.

Take `O=C(Nc1ccccc1-c1cn2c(CN3CCNCC3)csc2n1)c1ccc2occc2c1`: the Activity is 6.9 µM in [1] and 380% in [2].

As to `COc1cc(C(=O)Nc2cccc(-c3nc4ncccc4o3)c2)cc(OC)c1OC`, the figures for the Activity in data set [1] and in data set [2] were 11 µM and 388%, respectively.

As for `O=C(Nc1ccccc1-c1cn2c(CN3CCNCC3)csc2n1)C1CCCC1`, the Activity in data set [1] is 130 µM; in [2] it was 383%.

For `COc1ccc(C(=O)Nc2ccccc2-c2cn3c(CN4CCNCC4)csc3n2)cc1OC`, the Activity in data set [1] worked out at 4.5 µM; in [2], 406%.

In the case of `COc1cc(C(=O)Nc2ccccc2-c2cn3c(CN4CCNCC4)csc3n2)cc(OC)c1OC`, the Activity in data set [1] is 1.8 µM; in data set [2], 271%. Moreover, the solubility in data set [3] is over 10000 µg/mL; in data set [4], over 100 µM. The half-life in data set [5] is over 5 h; in data set [6], 1.87 h; in data set [9] it was 6 h. Besides, the bioavailability in data set [7] worked out at 40%. In data set [8], this compound came in with a Cmax of 14 µM. The compound further had an AUC in data set [10] of 45000 ng·h/mL.

Consider `COc1cc(C(=O)Nc2ccccc2-c2cn3ccsc3n2)cc(OC)c1OC`, for which the Activity in [1] was found to be 2.5 µM; in [2], 272%. The same compound came in with a solubility in [3] of under 100 µg/mL. Further, the half-life in data set [5] is 0.0833 h; in data set [6] it was 0.167 h.

For `COc1cc(C(=O)Nc2ccccc2-c2cn3cc(CN4CCNCC4)sc3n2)cc(OC)c1OC`, the Activity stood at 3.2 µM in data set [1] and 257% in data set [2].
